Assay outcomes from PubChem BioAssay.
This is a sample that favours compounds with a hit; in the whole collection about 2.5% have one here.
HTR2A ag: activates the mouse 5-HT2A serotonin receptor | CHO-K1 mHTR2A beta-arrestin complementation, luminescence; percent of 30 µM serotonin response | activation, % at 7.6 µM | hit rate 0.66% among 360,000;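 active = activation above a run cutoff, the mean activation of all tested compounds plus 3 SD, cut at about 14% in these data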;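 note: 0% = plate median of compound wells and 100% = 30 µM serotonin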
Target sequence (P35363 whole entry, looked up): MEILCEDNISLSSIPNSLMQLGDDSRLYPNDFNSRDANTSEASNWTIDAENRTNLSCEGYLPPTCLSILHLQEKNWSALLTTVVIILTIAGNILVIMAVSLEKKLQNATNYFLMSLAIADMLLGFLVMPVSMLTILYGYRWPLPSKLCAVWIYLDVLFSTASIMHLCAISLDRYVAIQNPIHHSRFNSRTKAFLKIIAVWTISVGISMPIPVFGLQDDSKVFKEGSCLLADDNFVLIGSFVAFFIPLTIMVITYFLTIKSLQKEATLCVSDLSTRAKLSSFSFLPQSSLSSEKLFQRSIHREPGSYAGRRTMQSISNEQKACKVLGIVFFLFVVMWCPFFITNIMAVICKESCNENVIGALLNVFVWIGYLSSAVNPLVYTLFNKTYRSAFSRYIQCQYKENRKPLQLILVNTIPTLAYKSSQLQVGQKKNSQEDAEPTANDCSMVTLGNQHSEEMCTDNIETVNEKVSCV
dFosB activator: activators of mouse delta FosB homodimer. activation, % at 25 µM. purified delta FosB, TAMRA-CDK5 oligo fluorescence polarization; percent of positive-control signal above neutral wells. hit rate 0.99% among 340,000. P13346;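 active = mean activation above about 17%, with every replicate also reaching it, limit read from the data, passing the limit was not always enough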
VIM-2 inh: blocks Pseudomonas aeruginosa VIM-2 metallo-beta-lactamase; purified VIM-2, nitrocefin hydrolysis, epi-absorbance fluorescence; inhibition, % at 5.6 µM; hit rate 0.89% among 290,000; AID 1527;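 active = inhibition above the mean of all tested compounds plus 3 SD, cutoff set per screening run, cut at about 7.5% in these data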;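 note: red hydrolysis product quenches plate fluorescence so inhibitors raise well fluorescence; 0% = enzyme with DMSO and 100% = DMSO without enzyme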
IMP-1 inh: blocks Pseudomonas aeruginosa IMP-1 metallo-beta-lactamase; purified IMP-1, nitrocefin hydrolysis, epi-absorbance fluorescence; inhibition, % at 5.6 µM; hit rate 0.45% among 290,000; AID 1556;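 active = inhibition above the mean plus 3 SD of all compounds in the same screening run, cut at about 4.5% in these data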;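 note: 0% = IMP-1 with DMSO and 100% = DMSO wells lacking enzyme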
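System: purified recombinant IMP-1 beta-lactamase. Medium: Zinc- and detergent-supplemented HEPES buffer, pH 7.1. Compound: one 5.6 µM dose […]. Schedule: 15 min preincubation plus 25 min reaction at 25 °C. Technique: Epi-absorbance fluorescence, 480 nm excitation, 530 nm emission.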
OPRM1 ag: counter-screen for mouse HTR2A agonists: human mu opioid receptor agonists | shares compounds with HTR2A ag | U2OS OPRM1 beta-arrestin PathHunter, luminescence; DMSO 0%, DAMGO 9.3 µM 100% | AID 624380 | hit rate 5.3% among 2,300 | activation, % at 9.3 µM;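 active = mean activation above the mean of DMSO-only wells plus 3 SD, cut at about 0.5% in these data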
HTR2A ag conf: confirmation of mouse HTR2A serotonin receptor agonists; CHO-K1 PathHunter beta-arrestin recruitment, luminescence; DMSO 0%, 30 µM serotonin 100%; shares compounds with HTR2A ag; hit rate 19% among 2,300; activation, % at 7.6 µM;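 active = mean activation across triplicates above the hit threshold derived in the original primary screen, cut at about 15% in these data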
Active calls of the source: *; . = no result shown.

SMILES	HTR2A ag	dFosB activator	VIM-2 inh	IMP-1 inh	OPRM1 ag	HTR2A ag conf
COc1ccc(-c2cc3cc(OC)c(OC)cc3c(C)n2)cc1C	3	-20	-4	-4	.	.
COC(=O)C[C@H]1CC[C@@H](NC(=O)C2CC2)[C@@H](CO)O1	18*	.	.	.	0	-1
CC(C)c1c(C(=O)N/N=C/c2ccc3c(c2)OCO3)nnn1-c1nonc1N	1	4	-1	-4	.	.
COc1cccc(-c2nc(NCC3CCCO3)c3ccccc3n2)c1O (stereo not drawn)	32*	-10	0	-1	0	15*
Cc1ccc(C)c2[nH]c(=O)c(CN(CCN3CCCC3)C(=O)Nc3ccc(F)cc3)cc12	17*	10	-3	-4	-1	5
COc1cc([N+](=O)[O-])ccc1NC(=O)/C=C\C(=O)O	22*	1	-2	-4	-1	-5
CC(=O)N1CCN(C(=O)c2ccc(Cl)c(NC(=O)c3cccs3)c2)CC1	15*	-2	.	.	-1	-3
O=C(CCCN1C(=O)CSc2ncccc21)N1CCN(Cc2ccccc2)CC1	107*	-1	-1	-4	-1	-5
O=C(C[n+]1cc(-c2ccc(Cl)cc2)n2c1CCCCC2)c1ccccc1	-1	-9	-3	-2	.	.
O=C(C[n+]1cc(-c2ccccc2)n2c1CCC2)Nc1nc(-c2ccc(F)cc2)cs1	21*	2	-1	0	-1	51*
CC1CCN=C(N)S1 (stereo not drawn)	16*	1	.	.	0	0
CCOC(=O)CNC(=O)C1COc2ccccc2O1 (stereo not drawn)	0	-1	-2	-1	.	.
Cc1ccc(OCCNC(=O)[C@H]2O[C@@H](n3ccc(=O)[nH]c3=O)[C@H](O)[C@@H]2O)cc1C	43*	.	.	.	0	-4
CSc1nc(N)nc2c1ncn2CC(=O)NCCNc1ccc([N+](=O)[O-])cn1	3	-4	.	.	.	.
Cc1c(C(=O)Nc2ccc(S(=O)(=O)N3CCOCC3)cc2)cccc1[N+](=O)[O-]	19*	7	-3	-3	0	1
CC(=O)O[C@]1(C(C)=O)CC[C@H]2[C@@H]3C=C(Cl)C4=CC(=O)CC[C@]4(C)[C@H]3CC[C@@]21C	1	11	-2	-4	.	.
CC(C)N(Cc1ccccc1)C(=O)COC(=O)c1cnc(Cl)c(Cl)c1	-1	-19	.	.	.	.
COc1cc(/C=C2\C(=N)N3N=C(S(C)(=O)=O)SC3=NC2=O)ccc1OCCOc1ccc(C)cc1	16*	-10	-3	-1	-1	-2
Cc1cccc(CN2CCN(c3ncccn3)CC2)c1	37*	5	-1	1	-1	93*
COC(=O)[C@@]1(Cc2ccc(F)cc2)[C@H]2c3cc(C(=O)N(C)C)n(CCc4c[nH]c5ccc(O)cc45)c3C[C@H]2CN1C(=O)c1ccccc1	26*	.	.	.	0	11
CCc1nc2ccccc2n(CC)c1=O	1	-8	-4	2	.	.
CCc1ccc(OCCCC(=O)Nc2ccc(S(=O)(=O)Nc3cc(C)nc(C)n3)cc2)cc1	15*	-10	-2	1	-1	-7
CC(=O)Nc1ccc(Nc2nc(C)c([N+](=O)[O-])c(N(C)c3ccccc3)n2)cc1	25*	-7	-1	-1	0	-5
CNC(=S)/N=C/NOCc1ccc(Cl)cc1Cl	2	-2	-1	1	.	.
Cc1ccc(S(=O)(=O)N2CCN(C(=O)CCC(=O)Nc3ccc(Br)c(C)c3)CC2)cc1	4	-3	.	.	.	.
SMILES	HTR2A ag	dFosB activator	VIM-2 inh	IMP-1 inh	OPRM1 ag	HTR2A ag conf
O=C(Nc1ccc(C(F)(F)F)cc1[N+](=O)[O-])O[C@H]1[C@H](Cc2ccccc2)NS(=O)(=O)[C@H]2C[C@@H]3C=C[C@]12O3	5	0	.	.	.	.
O=C(NCC(=O)N1CCCCCCC1)c1cccc([N+](=O)[O-])c1	15*	-2	.	.	-1	-1
CC(=O)c1ccc(N2CCN(S(=O)(=O)c3c(C(=O)N4CCCC4)c(C)n(C)c3C)CC2)cc1	6	-2	-4	-2	.	.
CCC(=O)Nc1ccc(NC(=O)c2oc3ccccc3c2C)cc1	5	4	0	-3	.	.
O=C(COC(=O)c1ccccc1F)NCc1ccc2c(c1)OCO2	-4	1	.	.	.	.
COc1cccc(-n2cc(CNCc3cn(C)nc3-c3ccccc3F)cn2)c1	30*	-5	1	-1	0	97*
CCN1C(=O)[C@@H]2[C@@H]3CN(S(=O)(=O)c4ccc(C)cc4)[C@@H](c4ccccc4F)[C@@H]3C(=O)C[C@@H]2C1=O	15*	.	.	.	0	1
Cc1cccc(C)c1NC(=O)c1cc(S(=O)(=O)N2CCc3ccccc32)cn1C	21*	-13	-4	-4	0	-3
Cc1ccc(/C=N/NC(=O)c2nnn(-c3nonc3N)c2CSc2ccccc2)s1	4	10	-2	-1	.	.
O=C(Cc1cccc(NC(=O)C2CCN(S(=O)(=O)c3cccc([N+](=O)[O-])c3)CC2)c1)Nc1cccc(C(=O)N2CCCCC2)c1	-3	-4	.	.	.	.
COc1cc(OC)c2c(-c3ccccc3)cc(=O)oc2c1C(CCN1CCN(c2ccccc2)CC1)c1ccc(N(C)C)cc1 (stereo not drawn)	17*	2	.	.	-1	22*
O=C(COC(=O)c1cc(Cl)ccc1O)NCC1CCCO1 (stereo not drawn)	0	-6	.	.	.	.
O=C1CCC(C(=O)OCC(=O)Nc2ccc(Cl)cc2C(F)(F)F)=NN1	-2	-1	.	.	.	.
NS(=O)(=O)c1ccc(NC(=S)N2CCN(c3ccc(Cl)c(Cl)c3)CC2)cc1	35*	0	1	-2	0	10
CCOc1ccc(NC(=O)N2CCN(c3nc4ccccc4s3)CC2)cc1	30*	-9	-3	-2	0	0
COc1ccc(COC(=O)c2sc3nc4n(c(=O)c3c2C)CCC4)cc1	1	-23	.	.	.	.
Cc1ccc(S(=O)(=O)N2CCCCC2)cc1NS(=O)(=O)c1ccc(Cl)c(C(=O)O)c1	17*	1	.	.	0	1
CC1CN(CC(=O)NCc2ccccc2)CC(C)O1 (stereo not drawn)	15*	-6	1	1	0	1
COc1ccccc1CCCNC(=O)C1CCC(=O)N(CCc2cccc(F)c2)C1 (stereo not drawn)	-1	-7	0	-3	.	.
CCS(=O)(=O)c1ccc(-c2csc(-c3ccccc3)n2)c(Cl)c1Cl	16*	-4	0	-3	0	2
CCOC(=O)c1c(O)c2c(n(Cc3ccco3)c1=O)CCCC2	15*	-2	0	-2	0	6
c1ccc2c(c1)nc(NC1CCCCC1)c1nncn12	9	-8	-2	-4	.	.
CCOc1ccc2nc(NC(=O)/C=C/c3ccc4c(c3)OCO4)sc2c1	-1	5	0	-3	.	.
CC(=O)c1ccc(N2CCN(C(=O)c3cc(-c4ccncc4)nc4ccc(Cl)cc34)CC2)cc1	15*	-15	0	1	-1	-3
Cn1c(Cn2c(=O)sc3ccccc32)nnc1SCC(=O)Nc1ccccc1	20*	-4	-3	-2	0	-5
CCOC(=O)N1CCN(C(=O)/C(=C/c2ccc(N(C)C)cc2)NC(=O)c2ccccc2)CC1	8	-13	.	.	.	.
